In the library only some 2.3% were active in any assay of this set; here they are far more common.
TWEAK Fn14 block = blocks TWEAK-Fn14 interaction in a reporter cell assay. TWEAK-stimulated Fn14 reporter cells, luciferase luminescence, 8 h. inhibition, % at 10 µM. actives 2% (n = 360,000). AID 1159606; in the data active means inhibition above about 50%
Xi reactivation = activators of X-chromosome reactivation in mouse fibroblasts. activation, % at 7.58 µM. actives 0.055% (n = 360,000). XiGFP mouse fibroblasts, % GFP-positive cells imaging, 3 d; cells co-treated with 5-aza-dC sensitizer; scaled so ellipticine positive control = 100%;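 active means mean normalized replicate activation at least 10% and every replicate at or above 10%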;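 further: 0% = median of on-plate neutral control wells and 100% = ellipticine 6 µM median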
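Material: SV40-immortalized XiGFP fibroblast cells, line 68-5-11 | Buffer or medium: DMEM containing 5-aza-dC | Dosing: One concentration, pinned | Times: 3 d treatment, 15 min room-temperature fixation | Controls: Ellipticine 6 µM positive control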
FN deposition inh = fibronectin deposition inhibition; inhibition, % at 12.6 µM; actives 0.086% (n = 350,000); AID 743247; AH1F fibroblasts, Alexa488-fibronectin deposition fluorescence, overnight;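 active means mean inhibition across replicates of 30% or more, regardless of how many single replicates reach that level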;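 further: positive control wells lacked labelled fibronectin entirely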
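material = AH1F fibroblast monolayer depositing Alexa488-labelled fibronectin into matrix | amount = 10000 AH1F cells/well | buffer or medium = DMEM plus 2% serum, read in PBS | incubation = 1 h cell adhesion before compound, then overnight fibronectin incubation | detection = fluorescence at 485 nm excitation, 525 nm emission | evaluation = percent inhibition as loss of matrix-bound fibronectin fluorescence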
LGR2 antag = blocks bursicon-induced cAMP signaling via Drosophila LGR2. HEK293 LGR2, CRE-luciferase, bursicon-stimulated, 4 h. inhibition, % at 9.99 µM. actives 0.35% (n = 380,000). AID 720647;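 active means drop in luminescence signal, shown as inhibition above about 50% in the replicate tests, limit read from the data, passing the limit was not always enough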;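 further: agonist challenge used bursicon conditioned medium at about half maximal strength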
TROY NFkB inh = TROY signaling inhibition. inhibition, % at 10 µM. Q293 LMP1-TROYcd NF-kB luciferase reporter, 4 h. actives 0.98% (n = 360,000);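 active means compounds whose plate-normalised and pattern-corrected inhibition of the luciferase reporter signal at the single screening dose is 50% or more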
EWS-Fli block = EWS/Fli transcriptional activity inhibition. A673 NR0B1-luciferase reporter, viability-normalised. inhibition, % at 12.6 µM. actives 0.67% (n = 350,000). AID 651661;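 active means mean inhibition of at least 50% after viability correction, with every replicate also passing that limit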;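 further: firefly luciferase signal divided by Alamar Blue viability fluorescence both relative to DMSO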
An asterisk follows results filed as active; . = no result given.

SMILES	TWEAK Fn14 block	Xi reactivation	FN deposition inh	LGR2 antag	TROY NFkB inh	EWS-Fli block
Cc1ccc(S(=O)(=O)N(C)C[C@H]2Oc3ccc(NS(=O)(=O)c4cn(C)cn4)cc3C(=O)N([C@H](C)CO)C[C@@H]2C)cc1	.	-1	.	9	.	6
COc1ccc(CC(=O)Nc2nc(-c3ccc(F)c(F)c3)cs2)cc1	47	0	-19	4	55*	16
Cc1cc2oc(C(=O)Nc3ccc(S(=O)(=O)Nc4nccs4)cc3)cc(=O)c2cc1Cl	-6	0	-3	5	7	.
N#CCCN(C(=O)Nc1ccc(Cl)cc1)c1ccccc1	86*	.	.	-5	-19	.
CCCCCN=C(N)N/N=C/c1c[nH]c2ccc(OC)cc12	-15	0	18	.	12	57*
O=C(COC(=O)c1cccc(S(=O)(=O)N2CCCCC2)c1)NCc1ccccc1	-6	0	-4	-8	3	1
Cc1ccc2occ(/C=N/NC(=O)c3ccccc3O)c(=O)c2c1	58*	0	10	2	20	5
Cc1nn(-c2ccccc2)c(N2CCCC2)c1/C=N/NC(=O)c1cc2ccccc2cc1O	27	1	1	.	10	-45
O=c1c(-c2ccccc2Cl)coc2c(CN3CCCCC3)c(O)ccc12	64*	0	3	11	3	-10
C[C@H]1CN([C@@H](C)CO)C(=O)c2cc(NS(=O)(=O)c3ccc(Cl)cc3)ccc2O[C@@H]1CN(C)S(C)(=O)=O	.	0	.	-4	.	-5
Cc1cccc(-c2cc3nc(C)cc(=O)n3[nH]2)c1	-18	0	-1	-36	-71	-91
CC(C)NC(=O)N(C)C[C@@H]1Oc2ccc(NC(=O)C3CC3)cc2C(=O)N([C@H](C)CO)C[C@@H]1C	.	0	.	-5	.	-4
O=C(Nc1ccc2c(c1)OCCO2)c1[nH]c(C(F)(F)F)nc1-c1ccccc1	90*	0	.	8	81*	11
O=C(O)/C=C/C(=O)Nc1ccccc1C(=O)OCC(=O)c1ccc2c(c1)OCCO2	31	0	-8	17	53*	-3
COc1ccc(S(=O)(=O)Nc2ccc3c(c2)CC(=O)N([C@@H](C)CO)C[C@@H](C)[C@@H](CN(C)Cc2ccc(Cl)c(Cl)c2)O3)cc1	.	0	.	8	.	2
C/C=C/c1ccc([C@H]2[C@@H](CO)N(C(=O)C3CCCCC3)C23CN(C(=O)NC(C)C)C3)cc1	.	0	0	7	.	-3
O=C(O)COc1ccc(-c2nccc(-c3ccccn3)n2)cc1	61*	0	6	-20	21	53*
C[C@@H]1CN([C@H](C)CO)S(=O)(=O)c2ccc(C#Cc3ccccc3F)cc2O[C@@H]1CN(C)C(=O)Cc1ccccc1	50*	0	20	10	30	16
CC(=O)Nc1ccc(/C=N/Nc2nc3ccccc3[nH]2)cc1	-15	0	-7	-22	-60	-25
CCn1c(CNc2nc3ccccc3n2C(C)C)nc2ccccc21	99*	.	.	.	7	.
O=C(Nc1ccn(CCOC(=O)c2ccccc2)c(=O)n1)c1ccccc1	-10	0	-9	-2	54*	-14
Cc1c(C(=O)NCc2ccc3c(c2)OCO3)oc2ccc(S(=O)(=O)N3CCCC3)cc12	10	.	14	.	6	.
COc1cccc(C(=O)Oc2c(Br)cc(Br)cc2/C=N/NC(=O)c2cc(C)[nH]n2)c1	52*	0	.	21	28	2
COc1ccc(C(=O)O/N=C(\N)c2ccccn2)c(OC)c1	88*	0	-1	82*	73*	25
CC(C)C(=O)N1CCN(c2ccc(NC(=O)c3cccs3)cc2Cl)CC1	-10	0	6	.	16	-76
Cc1ccccc1S(=O)(=O)NCC[C@@H]1CC[C@@H](NC(=O)C2CCCCC2)[C@H](CO)O1	.	0	-24	9	.	5
O=C(CCN1CCCCC1)NCC[C@@H]1CC[C@@H](NC(=O)C2CCOCC2)[C@@H](CO)O1	.	0	-9	-17	.	-32
CCc1ccc(NC(=O)c2noc3c2CCC3)cc1	73*	.	1	.	28	.
C[C@@H]1CN([C@H](C)CO)C(=O)Cc2cc(N(C)C)ccc2O[C@@H]1CN(C)Cc1ccc(C(=O)Nc2ccccc2N)cc1	.	2	-14	-19	.	8
